Experiments:
Type in all cases: functional
U-251 = experiment: Growth inhibition of human U251 cells after 48 hrs by sulforhodamine B assay; settings: U-251, 48 h
Method in brief: (§1)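 NCI-60 panel screen by SRB assay (Rubinstein method). Percentage growth taken from optical density of SRB colour, read before and 48 hrs after exposure to compound or vehicle control. All analogues first screened at 10^-5 M. Analogues giving 60% growth inhibition at that level in at least eight lines then went to a five-concentration dose-response study.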

[1] = Growth inhibition of human LOXIMVI cells after 48 hrs by sulforhodamine B assay; settings: LOX IMVI; method in brief: as §1
[2] = Growth inhibition of human SNB75 cells after 48 hrs by sulforhodamine B assay; settings: SNB-75, 48 h; method in brief: as §1
[3] = Growth inhibition of human SF295 cells after 48 hrs by sulforhodamine B assay; settings: SF-295, 48 h; method in brief: as §1
[4] = Growth inhibition of human SF268 cells after 48 hrs by sulforhodamine B assay; settings: SF-268, 48 h; method in brief: as §1
[5] = Growth inhibition of human SW620 cells after 48 hrs by sulforhodamine B assay; settings: SW-620, 48 h; method in brief: as §1
KM12 = experiment: Growth inhibition of human KM12 cells after 48 hrs by sulforhodamine B assay; settings: KM12, 48 h; method in brief: as §1
HT-29 = experiment: Growth inhibition of human HT-29 cells after 48 hrs by sulforhodamine B assay; settings: HT-29, 48 h; method in brief: as §1
[6] = Growth inhibition of human HCT15 cells after 48 hrs by sulforhodamine B assay; settings: HCT-15, 48 h; method in brief: as §1
[7] = Growth inhibition of human HCC2998 cells after 48 hrs by sulforhodamine B assay; settings: HCC 2998, 48 h; method in brief: as §1
[8] = Growth inhibition of human COLO205 cells after 48 hrs by sulforhodamine B assay; settings: COLO 205, 48 h; method in brief: as §1
NCI-H460 = experiment: Growth inhibition of human NCI-H460 cells after 48 hrs by sulforhodamine B assay; settings: NCI-H460, 48 h; method in brief: as §1
NCI-H23 = experiment: Growth inhibition of human NCI-H23 cells after 48 hrs by sulforhodamine B assay; settings: NCI-H23, 48 h; method in brief: as §1
[9] = Growth inhibition of human HOP62 cells after 48 hrs by sulforhodamine B assay; settings: HOP-62, 48 h; method in brief: as §1
A549 = experiment: Growth inhibition of human A549/ATCC cells after 48 hrs by sulforhodamine B assay; settings: A549, 48 h; method in brief: as §1
SR = experiment: Growth inhibition of human SR cells after 48 hrs by sulforhodamine B assay; method in brief: as §1
[10] = Growth inhibition of human RPMI8226 cells after 48 hrs by sulforhodamine B assay; settings: RPMI-8226, 48 h; method in brief: as §1
[11] = Growth inhibition of human MOLT4 cells after 48 hrs by sulforhodamine B assay; settings: MOLT-4, 48 h; method in brief: as §1
K562 = experiment: Growth inhibition of human K562 cells after 48 hrs by sulforhodamine B assay; settings: K562, 48 h; method in brief: as §1
[12] = Growth inhibition of human HL-60(TB) cells after 48 hrs by sulforhodamine B assay; settings: HL-60, 48 h; method in brief: as §1
CCRF-CEM = experiment: Growth inhibition of human CCRF-CEM cells after 48 hrs by sulforhodamine B assay; method in brief: as §1
MDA-MB-435 = experiment: Growth inhibition of human MDA-MB-435 cells after 48 hrs by sulforhodamine B assay; settings: MDA-MB-435, 48 h
Method in brief: (§2)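 NCI-60 sulforhodamine B screen. Compounds were first tested at a single dose of 10⁻⁵ M; hits, defined as ≥60% growth inhibition in at least eight lines, went on to a five-concentration dose–response. SRB optical density was read before and 48 h after exposure to compound or vehicle. Percentage growth was calculated from OD.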

SK-MEL-2 = experiment: Growth inhibition of human SK-MEL-2 cells after 48 hrs by sulforhodamine B assay; settings: SK-MEL-2, 48 h; method in brief: as §1
[13] = Growth inhibition of human IGROV1 cells after 48 hrs by sulforhodamine B assay; settings: IGROV-1, 48 h; method in brief: as §1
[14] = Growth inhibition of human OVCAR3 cells after 48 hrs by sulforhodamine B assay; settings: OVCAR-3, 48 h; method in brief: as §2
[15] = Growth inhibition of human NCI-ADR-RES cells after 48 hrs by sulforhodamine B assay; method in brief: as §1
[16] = Growth inhibition of human SKOV3 cells after 48 hrs by sulforhodamine B assay; settings: SK-OV-3, 48 h; method in brief: as §1
786-0 = experiment: Growth inhibition of human 786-0 cells after 48 hrs by sulforhodamine B assay; settings: 786-0, 48 h; method in brief: as §1
A498 = experiment: Growth inhibition of human A498 cells after 48 hrs by sulforhodamine B assay; settings: A498, 48 h; method in brief: as §2
ACHN = experiment: Growth inhibition of human ACHN cells after 48 hrs by sulforhodamine B assay; method in brief: as §1
CAKI-1 = experiment: Growth inhibition of human CAKI-1 cells after 48 hrs by sulforhodamine B assay; settings: CAKI-1, 48 h; method in brief: as §1
[17] = Growth inhibition of human UO31 cells after 48 hrs by sulforhodamine B assay; settings: UO-31, 48 h; method in brief: as §1
[18] = Growth inhibition of human PC3 cells after 48 hrs by sulforhodamine B assay; settings: PC-3, 48 h; method in brief: as §1
[19] = Growth inhibition of human DU145 cells after 48 hrs by sulforhodamine B assay; settings: DU-145, 48 h; method in brief: as §1
MCF7 = experiment: Growth inhibition of human MCF7 cells after 48 hrs by sulforhodamine B assay; settings: MCF7, 48 h; method in brief: as §1
MDA-MB-231 = experiment: Growth inhibition of human MDA-MB-231 cells after 48 hrs by sulforhodamine B assay; settings: MDA-MB-231, 48 h; method in brief: as §1
MDA-MB-468 = experiment: Growth inhibition of human MDA-MB-468 cells after 48 hrs by sulforhodamine B assay; settings: MDA-MB-468, 48 h; method in brief: as §1
[20] = read-out: LD50 (the source's name)

COc1ccc(-c2nn[nH]c2-c2cc(OC)c(OC)c(OC)c2)cc1
GI50 (U-251): < 10 nM | CC50 (U-251; [20]): > 100 µM | GI50 [1]: < 10 nM | CC50 [1, 20]: > 100 µM | GI50 [2]: < 10 nM | CC50 [2, 20]: > 100 µM | GI50 [3]: < 10 nM | CC50 [3, 20]: > 100 µM | GI50 [4]: < 10 nM | CC50 [4, 20]: > 100 µM | GI50 [5]: < 10 nM | LD50 (concentration killing 50% of cells) [5]: > 100 µM | GI50 (KM12): < 10 nM | LC50 (concentration killing 50% of cells) (KM12; read-out: LD50): > 100 µM | GI50 (HT-29): < 10 nM | LC50 (concentration killing 50% of cells) (HT-29; read-out: LD50): > 100 µM | GI50 [6]: < 10 nM | CC50 [6, 20]: > 100 µM | GI50 [7]: 24 nM | CC50 [7, 20]: > 100 µM | GI50 [8]: 29 nM | CC50 [8, 20]: > 100 µM | GI50 (NCI-H460): < 10 nM | CC50 (NCI-H460; [20]): > 100 µM | GI50 (NCI-H23): < 10 nM | LC50 (concentration giving 50% cell kill) (NCI-H23; read-out: LD50): > 100 µM | GI50 [9]: < 10 nM | LC50 (concentration killing 50% of cells) ([9]; read-out: LD50): > 100 µM | GI50 (A549): < 10 nM | CC50 (A549; [20]): > 100 µM | GI50 (SR): < 10 nM | LC50 (concentration giving 50% net cell kill) (SR; read-out: LD50): > 100 µM | GI50 [10]: < 10 nM | CC50 [10, 20]: > 100 µM | GI50 [11]: 12 nM | CC50 [11, 20]: > 100 µM | GI50 (K562): < 10 nM | CC50 (K562; [20]): > 100 µM | GI50 [12]: < 10 nM | CC50 [12, 20]: > 100 µM | GI50 (CCRF-CEM): < 10 nM | LC50 (concentration killing 50% of cells) (CCRF-CEM; read-out: LD50): > 100 µM | GI50 (MDA-MB-435): < 10 nM | TGI (MDA-MB-435): < 10 nM | LC50 (concentration killing 50% of cells) (MDA-MB-435; read-out: LD50): > 100 µM | GI50 (SK-MEL-2): < 10 nM | CC50 (SK-MEL-2; [20]): > 100 µM | GI50 [13]: < 10 nM | CC50 [13, 20]: > 100 µM | GI50 [14]: < 10 nM | TGI [14]: < 10 nM | LC50 (concentration giving 50% net cell kill) ([14]; read-out: LD50): > 100 µM | GI50 [15]: < 10 nM | CC50 [15, 20]: > 100 µM | GI50 [16]: < 10 nM | LC50 (concentration killing 50% of cells) ([16]; read-out: LD50): > 100 µM | GI50 (786-0): < 10 nM | LC50 (concentration killing 50% of cells) (786-0; read-out: LD50): > 100 µM | GI50 (A498): < 10 nM | TGI (A498): < 10 nM | LC50 (50% net cell kill) (A498; read-out: LD50): > 100 µM | GI50 (ACHN): < 10 nM | CC50 (ACHN; [20]): > 100 µM | GI50 (CAKI-1): < 10 nM | CC50 (CAKI-1; [20]): > 100 µM | GI50 [17]: < 10 nM | LC50 (concentration killing 50% of cells) ([17]; read-out: LD50): > 100 µM | GI50 [18]: < 10 nM | CC50 [18, 20]: > 100 µM | GI50 [19]: < 10 nM | CC50 [19, 20]: > 100 µM | GI50 (MCF7): < 10 nM | CC50 (MCF7; [20]): > 100 µM | GI50 (MDA-MB-231): < 10 nM | CC50 (MDA-MB-231; [20]): > 100 µM | GI50 (MDA-MB-468): < 10 nM | CC50 (MDA-MB-468; [20]): > 100 µM

Reference: ChEMBL document CHEMBL3739417, “Synthesis and biological evaluation of novel 4,5-disubstituted 2H-1,2,3-triazoles as cis-constrained analogues of combretastatin A-4” (2015)
